Measured values published in ChEMBL document CHEMBL1155459, “On-bead screening of a combinatorial fumaric acid derived peptide library yields antiplasmodial cysteine protease inhibitors with unusual peptide sequences” (J Med Chem, 2009).
Peptide text beside a SMILES is read from it.

Tests used:
[1] = target: Rhodesain (Trypanosoma brucei rhodesiense) (UniProt Q95PM0); experiment: Inhibition of Trypanosoma brucei rhodesiense rhodesain after 12 hrs by fluorescence spectroscopy-based on-bead assay; parameters: concentration or dose not given beside the values; details: concentration not given here
Sequence of Rhodesain (Trypanosoma brucei rhodesiense) (Q95PM0 1-450): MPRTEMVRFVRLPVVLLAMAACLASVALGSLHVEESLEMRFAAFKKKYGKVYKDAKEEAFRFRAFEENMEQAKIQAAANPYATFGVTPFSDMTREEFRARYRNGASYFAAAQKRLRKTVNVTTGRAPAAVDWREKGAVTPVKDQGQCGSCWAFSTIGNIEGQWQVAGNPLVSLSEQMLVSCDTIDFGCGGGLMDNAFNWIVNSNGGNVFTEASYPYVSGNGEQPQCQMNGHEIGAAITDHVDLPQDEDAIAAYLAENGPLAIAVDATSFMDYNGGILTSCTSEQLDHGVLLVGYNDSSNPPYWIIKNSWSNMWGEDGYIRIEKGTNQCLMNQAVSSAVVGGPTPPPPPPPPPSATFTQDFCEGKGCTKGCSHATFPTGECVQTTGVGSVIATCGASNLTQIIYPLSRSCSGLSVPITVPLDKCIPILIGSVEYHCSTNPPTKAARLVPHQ
Method in brief: (§1)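 Library members on resin (PEGA, theoretical loading 0.40 mmol/g; added as DMSO suspension, 0.64 mM final inhibitor) preincubated with enzyme 12 h, then Cbz-Phe-Arg-AMC 40 μM added; AMC release followed by fluorescence (ex 380/em 460 nm). Kinetics compared with inhibitor-free amino-PEGA resin.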

[2] = Inhibition of Plasmodium falciparum falcipain-2 after 12 hrs by fluorescence spectroscopy-based on-bead assay; parameters: concentration or dose not given beside the values; details: concentration not given here; method in brief: as §1

SMILES	inhibition [1] [%]	inhibition [2] [%]
CC[C@H](C)[C@H](NC(=O)[C@H](CCC(N)=O)NC(=O)/C=C/C(=O)NCC(=O)NCC(=O)N[C@@H](Cc1ccccc1)C(=O)O)C(=O)N[C@@H](C)C(=O)N[C@H](C(N)=O)C(C)C (HELM PEPTIDE1{[O=C(/C=C/C(=O)[*:2])NCC(=O)NCC(=O)N[C@@H](Cc1ccccc1)C(=O)O].Q.I.A.V.[am]}$$$$V2.0)	38	38
CC(C)[C@H](NC(=O)[C@H](C)NC(=O)[C@H](Cc1ccccc1)NC(=O)[C@H](C)NC(=O)/C=C/C(=O)NCC(=O)NCC(=O)N[C@@H](Cc1ccccc1)C(=O)O)C(N)=O (HELM PEPTIDE1{[O=C(/C=C/C(=O)[*:2])NCC(=O)NCC(=O)N[C@@H](Cc1ccccc1)C(=O)O].A.F.A.V.[am]}$$$$V2.0)	45	44
CC(C)C[C@H](NC(=O)[C@@H](NC(=O)[C@H](CC(N)=O)NC(=O)/C=C/C(=O)N[C@@H](C)C(=O)NCC(=O)N[C@@H](Cc1ccccc1)C(=O)O)C1CCCCC1)C(=O)N[C@H](C(N)=O)C(C)C (HELM PEPTIDE1{[C[C@H](NC(=O)/C=C/C(=O)[*:2])C(=O)NCC(=O)N[C@@H](Cc1ccccc1)C(=O)O].N.[O=C([C@@H](N[*:1])C1CCCCC1)[*:2]].L.V.[am]}$$$$V2.0)	66	40
CC(C)[C@H](NC(=O)[C@@H](NC(=O)[C@@H](NC(=O)[C@H](CC(N)=O)NC(=O)/C=C/C(=O)N[C@@H](C)C(=O)NCC(=O)N[C@@H](Cc1ccccc1)C(=O)O)c1ccccc1)C(C)C)C(N)=O (HELM PEPTIDE1{[C[C@H](NC(=O)/C=C/C(=O)[*:2])C(=O)NCC(=O)N[C@@H](Cc1ccccc1)C(=O)O].N.[Phg].V.V.[am]}$$$$V2.0)	37	51
CC[C@H](C)[C@H](NC(=O)[C@H](CNC(C)=O)NC(=O)/C=C/C(=O)N[C@@H](C)C(=O)NCC(=O)N[C@@H](Cc1ccccc1)C(=O)O)C(=O)N[C@@H](C)C(=O)N[C@H](C(N)=O)C(C)C (HELM PEPTIDE1{[C[C@H](NC(=O)/C=C/C(=O)[*:2])C(=O)NCC(=O)N[C@@H](Cc1ccccc1)C(=O)O].[O=C([C@H](CN[*:3])N[*:1])[*:2]].I.A.V.[am]}|PEPTIDE2{[ac]}$PEPTIDE1,PEPTIDE2,2:R3-1:R2$$$V2.0)	26	28
CC[C@H](C)[C@H](NC(=O)[C@H](C)NC(=O)/C=C/C(=O)N[C@@H](C)C(=O)NCC(=O)N[C@@H](Cc1ccccc1)C(=O)O)C(=O)N[C@@H](C)C(=O)N[C@H](C(N)=O)C(C)C (HELM PEPTIDE1{[C[C@H](NC(=O)/C=C/C(=O)[*:2])C(=O)NCC(=O)N[C@@H](Cc1ccccc1)C(=O)O].A.I.A.V.[am]}$$$$V2.0)	9	37
CC[C@H](C)[C@H](NC(=O)[C@H](C)NC(=O)/C=C/C(=O)N[C@@H](C)C(=O)NCC(=O)N[C@@H](Cc1ccccc1)C(=O)O)C(=O)N[C@@H](CC(C)C)C(=O)N[C@H](C(N)=O)C(C)C (HELM PEPTIDE1{[C[C@H](NC(=O)/C=C/C(=O)[*:2])C(=O)NCC(=O)N[C@@H](Cc1ccccc1)C(=O)O].A.I.L.V.[am]}$$$$V2.0)	49	54
CC(=O)NC[C@H](NC(=O)/C=C/C(=O)NCC(=O)NCC(=O)N[C@@H](Cc1ccccc1)C(=O)O)C(=O)N[C@@H](CC(C)C)C(=O)N[C@H](C(=O)N[C@H](C(N)=O)C(C)C)C(C)C (HELM PEPTIDE1{[O=C(/C=C/C(=O)[*:2])NCC(=O)NCC(=O)N[C@@H](Cc1ccccc1)C(=O)O].[O=C([C@H](CN[*:3])N[*:1])[*:2]].L.V.V.[am]}|PEPTIDE2{[ac]}$PEPTIDE1,PEPTIDE2,2:R3-1:R2$$$V2.0)	54	41
CC(C)C[C@H](NC(=O)[C@H](Cc1ccccc1)NC(=O)/C=C/C(=O)NCC(=O)NCC(=O)N[C@@H](Cc1ccccc1)C(=O)O)C(=O)N[C@H](C(=O)N[C@H](C(N)=O)C(C)C)C(C)C (HELM PEPTIDE1{[O=C(/C=C/C(=O)[*:2])NCC(=O)NCC(=O)N[C@@H](Cc1ccccc1)C(=O)O].F.L.V.V.[am]}$$$$V2.0)	58	46
CC(C)C[C@H](NC(=O)[C@@H](NC(=O)[C@H](C)NC(=O)/C=C/C(=O)NCC(=O)NCC(=O)N[C@@H](Cc1ccccc1)C(=O)O)c1ccccc1)C(=O)N[C@H](C(N)=O)C(C)C (HELM PEPTIDE1{[O=C(/C=C/C(=O)[*:2])NCC(=O)NCC(=O)N[C@@H](Cc1ccccc1)C(=O)O].A.[Phg].L.V.[am]}$$$$V2.0)	54	53
CC(C)[C@H](NC(=O)[C@@H](NC(=O)[C@H](Cc1ccccc1)NC(=O)[C@H](C)NC(=O)/C=C/C(=O)N[C@@H](C)C(=O)NCC(=O)N[C@@H](Cc1ccccc1)C(=O)O)C(C)C)C(N)=O (HELM PEPTIDE1{[C[C@H](NC(=O)/C=C/C(=O)[*:2])C(=O)NCC(=O)N[C@@H](Cc1ccccc1)C(=O)O].A.F.V.V.[am]}$$$$V2.0)	55	35
CC(C)C[C@H](NC(=O)[C@H](CC(N)=O)NC(=O)/C=C/C(=O)N[C@@H](C)C(=O)NCC(=O)N[C@@H](Cc1ccccc1)C(=O)O)C(=O)N[C@@H](CC(C)C)C(=O)N[C@H](C(N)=O)C(C)C (HELM PEPTIDE1{[C[C@H](NC(=O)/C=C/C(=O)[*:2])C(=O)NCC(=O)N[C@@H](Cc1ccccc1)C(=O)O].N.L.L.V.[am]}$$$$V2.0)	59	57
CC(C)[C@H](NC(=O)[C@H](C)NC(=O)[C@H](Cc1ccccc1)NC(=O)[C@H](CC(N)=O)NC(=O)/C=C/C(=O)NCC(=O)NCC(=O)N[C@@H](Cc1ccccc1)C(=O)O)C(N)=O (HELM PEPTIDE1{[O=C(/C=C/C(=O)[*:2])NCC(=O)NCC(=O)N[C@@H](Cc1ccccc1)C(=O)O].N.F.A.V.[am]}$$$$V2.0)	66	61
CC(=O)NC[C@H](NC(=O)/C=C/C(=O)N[C@@H](C)C(=O)NCC(=O)N[C@@H](Cc1ccccc1)C(=O)O)C(=O)N[C@@H](CC(C)C)C(=O)N[C@@H](C)C(=O)N[C@H](C(N)=O)C(C)C (HELM PEPTIDE1{[C[C@H](NC(=O)/C=C/C(=O)[*:2])C(=O)NCC(=O)N[C@@H](Cc1ccccc1)C(=O)O].[O=C([C@H](CN[*:3])N[*:1])[*:2]].L.A.V.[am]}|PEPTIDE2{[ac]}$PEPTIDE1,PEPTIDE2,2:R3-1:R2$$$V2.0)	19	28
CC(C)[C@H](NC(=O)[C@@H](NC(=O)[C@H](Cc1ccccc1)NC(=O)[C@H](CCC(N)=O)NC(=O)/C=C/C(=O)NCC(=O)NCC(=O)N[C@@H](Cc1ccccc1)C(=O)O)C(C)C)C(N)=O (HELM PEPTIDE1{[O=C(/C=C/C(=O)[*:2])NCC(=O)NCC(=O)N[C@@H](Cc1ccccc1)C(=O)O].Q.F.V.V.[am]}$$$$V2.0)	42	51
CC[C@H](C)[C@H](NC(=O)[C@H](CCC(N)=O)NC(=O)/C=C/C(=O)N[C@@H](C)C(=O)NCC(=O)N[C@@H](Cc1ccccc1)C(=O)O)C(=O)N[C@@H](CC(C)C)C(=O)N[C@H](C(N)=O)C(C)C (HELM PEPTIDE1{[C[C@H](NC(=O)/C=C/C(=O)[*:2])C(=O)NCC(=O)N[C@@H](Cc1ccccc1)C(=O)O].Q.I.L.V.[am]}$$$$V2.0)	47	46
CC(C)[C@H](NC(=O)[C@@H](NC(=O)[C@H](Cc1ccccc1)NC(=O)[C@H](C)NC(=O)/C=C/C(=O)NCC(=O)NCC(=O)N[C@@H](Cc1ccccc1)C(=O)O)C(C)C)C(N)=O (HELM PEPTIDE1{[O=C(/C=C/C(=O)[*:2])NCC(=O)NCC(=O)N[C@@H](Cc1ccccc1)C(=O)O].A.F.V.V.[am]}$$$$V2.0)	48	27
